Results published in ChEMBL document CHEMBL5303300, “EUbOPEN Chemogenomics Library - Multiplex” (2023).
Several values for one entry are separate records, joined by “and”; a condition that tells them apart may be missing. Equal entries are not always repeated.

System: Fibroblast
Assay: Multiplex assay against human fibroblast
Assay type: toxicity, cell-based
Settings: number of replicates 2
How it was run: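 Cells stained live at seeding with Hoechst33342, BioTracker Green Microtubule Cytoskeleton Dye, MitoTracker Red and Annexin V Alexa Fluor 680 were imaged on a CQ1 microscope at 37°C and 5% CO2 after compound addition. Their classification by CellPathfinder machine-learning gating ran from Hoechst high-intensity objects versus normal cells, to healthy, pyknosed or fragmented nuclei among normal cells, to mitotic or apoptotic among pyknosed cells. Tubulin, mitochondrial-mass and membrane-permeability phenotypes are per cents of healthy-nucleus cells.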

[1] = 12 h, 1 µM, compound concentration 1 uM
[2] = 12 h, 10 µM, compound concentration 10 uM
[3] = 24 h, 1 µM, compound concentration 1 uM
[4] = 24 h, 10 µM, compound concentration 10 uM
[5] = 48 h, 1 µM, compound concentration 1 uM
[6] = 48 h, 10 µM, compound concentration 10 uM

## Cn1ncc(NC(=O)c2nc(-c3c(F)cccc3F)sc2N)c1N1CC[C@@H](N)[C@H](F)CC1
[1]
  Population Apoptotic (%): 60% and 38%
  Population Fragmented Nuclei (%): 18%
  Population Healthy Nuclei (%): 67% and 74%
  Population Mitotic Cells (%): 40%
  Population Normal (%): 100% and 99%
  Population Tubulin-Different-Phenotype (%): 14% and 8%
  Total Cell Count: 170 and 268
[2]
  Population Apoptotic (%): 26% and 21%
  Population Fragmented Nuclei (%): 35%
  Population Healthy Nuclei (%): 48% and 47%
  Population Mitotic Cells (%): 73% and 78%
  Population Normal (%): 100%
  Population Tubulin-Different-Phenotype (%): 34% and 25%
  Total Cell Count: 307 and 502
[3]
  Population Apoptotic (%): 65% and 54%
  Population Fragmented Nuclei (%): 15%
  Population Healthy Nuclei (%): 65% and 73%
  Population Mitotic Cells (%): 34% and 45%
  Population Normal (%): 100%
  Population Tubulin-Different-Phenotype (%): 13% and 7%
  Total Cell Count: 172 and 273
[4]
  Population Apoptotic (%): 27% and 21%
  Population Fragmented Nuclei (%): 48% and 56%
  Population Healthy Nuclei (%): 43% and 38%
  Population Mitotic Cells (%): 72% and 78%
  Population Normal (%): 100% and 99%
  Population Tubulin-Different-Phenotype (%): 38% and 31%
  Total Cell Count: 456 and 659
[5]
  Population Apoptotic (%): 80% and 51%
  Population Fragmented Nuclei (%): 20%
  Population Healthy Nuclei (%): 63% and 69%
  Population Mitotic Cells (%): 20% and 48%
  Population Normal (%): 100%
  Total Cell Count: 193 and 286
[6]
  Population Apoptotic (%): 66% and 54%
  Population Fragmented Nuclei (%): 52% and 60%
  Population Healthy Nuclei (%): 45% and 38%
  Population Mitotic Cells (%): 45%
  Population Normal (%): 100%
  Population Tubulin-Different-Phenotype (%): 43% and 27%
  Total Cell Count: 604 and 928

## CC(C)S(=O)(=O)c1ccccc1Nc1nc(N[C@@H]2CCCN(CCCCCCCNC(=O)COc3cccc4c3C(=O)N(C3CCC(=O)N(C)C3=O)C4=O)C2)ncc1Cl (stereo partly drawn)
[1]
  Population Apoptotic (%): 58% and 50%
  Population Fragmented Nuclei (%): 7% and 16%
  Population Healthy Nuclei (%): 50% and 56%
  Population Hoechst High Intensity Objects (%): 0% and 1%
  Population Membrane Permeable-Phenotype (%): 10% and 9%
  Population Mitochondria Different-Phenotype (%): 5% and 6%
  Population Mitotic Cells (%): 41% and 49%
  Population Normal (%): 100% and 98%
  Population Pyknosed Nuclei (%): 42% and 27%
  Population Tubulin-Different-Phenotype (%): 58% and 39%
  Total Cell Count: 178 and 249
[2]
  Population Apoptotic (%): 63% and 51%
  Population Fragmented Nuclei (%): 9% and 14%
  Population Healthy Nuclei (%): 42% and 36%
  Population Hoechst High Intensity Objects (%): 0%
  Population Membrane Permeable-Phenotype (%): 33% and 29%
  Population Mitochondria Different-Phenotype (%): 24% and 26%
  Population Mitotic Cells (%): 36% and 49%
  Population Normal (%): 100% and 99%
  Population Pyknosed Nuclei (%): 47% and 48%
  Population Tubulin-Different-Phenotype (%): 24% and 17%
  Total Cell Count: 191 and 207
[3]
  Population Apoptotic (%): 81% and 86%
  Population Fragmented Nuclei (%): 16% and 21%
  Population Healthy Nuclei (%): 39% and 36%
  Population Hoechst High Intensity Objects (%): 0%
  Population Membrane Permeable-Phenotype (%): 13% and 8%
  Population Mitochondria Different-Phenotype (%): 6% and 5%
  Population Mitotic Cells (%): 18% and 14%
  Population Normal (%): 99% and 100%
  Population Pyknosed Nuclei (%): 43% and 42%
  Population Tubulin-Different-Phenotype (%): 25% and 18%
  Total Cell Count: 189 and 238
[4]
  Population Apoptotic (%): 76% and 74%
  Population Fragmented Nuclei (%): 15% and 16%
  Population Healthy Nuclei (%): 37% and 28%
  Population Hoechst High Intensity Objects (%): 0%
  Population Membrane Permeable-Phenotype (%): 20% and 9%
  Population Mitochondria Different-Phenotype (%): 52% and 73%
  Population Mitotic Cells (%): 23% and 25%
  Population Normal (%): 99%
  Population Pyknosed Nuclei (%): 47% and 55%
  Population Tubulin-Different-Phenotype (%): 50% and 36%
  Total Cell Count: 193 and 186
[5]
  Population Apoptotic (%): 86% and 96%
  Population Fragmented Nuclei (%): 15% and 24%
  Population Healthy Nuclei (%): 46% and 36%
  Population Hoechst High Intensity Objects (%): 0% and 1%
  Population Membrane Permeable-Phenotype (%): 19% and 21%
  Population Mitochondria Different-Phenotype (%): 4% and 6%
  Population Mitotic Cells (%): 13% and 3%
  Population Normal (%): 100% and 98%
  Population Pyknosed Nuclei (%): 38%
  Population Tubulin-Different-Phenotype (%): 24% and 27%
  Total Cell Count: 178 and 207
[6]
  Population Apoptotic (%): 85% and 88%
  Population Fragmented Nuclei (%): 14% and 22%
  Population Healthy Nuclei (%): 35% and 28%
  Population Hoechst High Intensity Objects (%): 1%
  Population Membrane Permeable-Phenotype (%): 7% and 16%
  Population Mitochondria Different-Phenotype (%): 37% and 27%
  Population Mitotic Cells (%): 14% and 11%
  Population Normal (%): 98%
  Population Pyknosed Nuclei (%): 50% and 49%
  Population Tubulin-Different-Phenotype (%): 70% and 53%
  Total Cell Count: 184 and 191

## C[C@@H]1CC[C@@]2(OC1)O[C@H]1[C@@H](O)[C@H]3[C@@H]4CC[C@H]5C[C@@H](O[C@@H]6O[C@H](CO)[C@H](O[C@@H]7O[C@H](CO)C(O)[C@H](O[C@@H]8OC[C@@H](O)[C@H](O)[C@H]8O)[C@H]7O[C@@H]7O[C@H](CO)[C@H](O)[C@H](O[C@@H]8O[C@H](CO)[C@@H](O)[C@H](O)[C@H]8O)[C@H]7O)[C@H](O)[C@H]6O)[C@H](O)C[C@]5(C)[C@H]4CC[C@]3(C)[C@H]1[C@@H]2C (stereo partly drawn) [DIGITONIN]
[2]
  Population Apoptotic (%): 44% and 47% and 48% and 42%
  Population Fragmented Nuclei (%): 9% and 12% and 13% and 8%
  Population Healthy Nuclei (%): 76% and 61% and 68% and 72%
  Population Hoechst High Intensity Objects (%): 0%
  Population Membrane Permeable-Phenotype (%): 6% and 4% and 1%
  Population Mitochondria Different-Phenotype (%): 0% and 1% and 2%
  Population Mitotic Cells (%): 56% and 52% and 51% and 57%
  Population Normal (%): 100%
  Population Pyknosed Nuclei (%): 13% and 26% and 18% and 19%
  Population Tubulin-Different-Phenotype (%): 10% and 4% and 8% and 6%
  Total Cell Count: 181 and 157 and 188 and 182
[4]
  Population Apoptotic (%): 55% and 53% and 47% and 66%
  Population Fragmented Nuclei (%): 11% and 12%
  Population Healthy Nuclei (%): 77% and 55% and 71% and 69%
  Population Hoechst High Intensity Objects (%): 0% and 1%
  Population Membrane Permeable-Phenotype (%): 6% and 2%
  Population Mitochondria Different-Phenotype (%): 0% and 1% and 3%
  Population Mitotic Cells (%): 45% and 46% and 52% and 33%
  Population Normal (%): 100% and 98%
  Population Pyknosed Nuclei (%): 11% and 32% and 17%
  Population Tubulin-Different-Phenotype (%): 11% and 3% and 7% and 12%
  Total Cell Count: 171 and 168 and 198 and 188
[6]
  Population Apoptotic (%): 90% and 64% and 75% and 60%
  Population Fragmented Nuclei (%): 12% and 14% and 15%
  Population Healthy Nuclei (%): 81% and 64% and 68%
  Population Hoechst High Intensity Objects (%): 0%
  Population Membrane Permeable-Phenotype (%): 5% and 1% and 7%
  Population Mitochondria Different-Phenotype (%): 0% and 1%
  Population Normal (%): 100% and 99%
  Population Tubulin-Different-Phenotype (%): 6% and 5%
  Total Cell Count: 169 and 162 and 205 and 188
